# Measurements: ChEMBL document CHEMBL1152212, “Docking study, synthesis, and in vitro evaluation of fluoro-MADAM derivatives as SERT ligands for PET imaging” (Bioorg Med Chem, 2008)
# Legend:
# [1] = Partition coefficient, log P in n-octanol/0.02 M phosphate buffer at pH 7.4; format: physicochemical
# [2] = target: T1, Sodium-dependent serotonin transporter (Rattus norvegicus, UniProt P31652); test: Displacement of [125I]IDAM from SERT in rat brain cortex membrane; format: cell membranes
# [3] = target: T1, Sodium-dependent serotonin transporter; test: Displacement of [3H]MADAM from SERT in rat brain cortex membrane; format: cell membranes
# Summary of the method: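 Paroxetine defined nonspecific binding. Bound radioactivity was collected by GF/B filtration with an ice-cold wash and beta-counted. IC50 was read graphically and Ki derived by Cheng-Prusoff. Samples run in duplicate; values are the mean of four determinations.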
# [4] = target: Sodium-dependent noradrenaline transporter (Homo sapiens, UniProt P23975); test: Displacement of [3H]nisoxetine from human cloned NET expressed in HEK293 cells; format: cell-based
# [5] = target: Sodium-dependent dopamine transporter (Homo sapiens, UniProt Q01959); test: Displacement of [3H]GBR-12935 from human cloned DAT expressed in HEK293 cells; format: cell-based
# [6] = Partition coefficient, log P at pH 7.4 by reverse-phase HPLC; format: physicochemical; details: octanol/water, read-out: logP
# Summary of the method: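 Indirect log P7.4 from retention time (triplicate) on a C-18 column (5 µm, 4.6 × 150 mm) eluted with methanol/0.1 M phosphate buffer pH 7.4 (50/50) at 1 mL/min. Calibrated against seven standards dissolved in mobile phase: quinoline, phenol, benzamide, chlorpromazine, hexachlorobenzene, ADAM and MADAM. Calibration equation: y = 1.438·Ln(retention time) – 0.7301, R² 0.93.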
# [7] = target: T1, Sodium-dependent serotonin transporter
# T1 sequence (P31652 whole entry): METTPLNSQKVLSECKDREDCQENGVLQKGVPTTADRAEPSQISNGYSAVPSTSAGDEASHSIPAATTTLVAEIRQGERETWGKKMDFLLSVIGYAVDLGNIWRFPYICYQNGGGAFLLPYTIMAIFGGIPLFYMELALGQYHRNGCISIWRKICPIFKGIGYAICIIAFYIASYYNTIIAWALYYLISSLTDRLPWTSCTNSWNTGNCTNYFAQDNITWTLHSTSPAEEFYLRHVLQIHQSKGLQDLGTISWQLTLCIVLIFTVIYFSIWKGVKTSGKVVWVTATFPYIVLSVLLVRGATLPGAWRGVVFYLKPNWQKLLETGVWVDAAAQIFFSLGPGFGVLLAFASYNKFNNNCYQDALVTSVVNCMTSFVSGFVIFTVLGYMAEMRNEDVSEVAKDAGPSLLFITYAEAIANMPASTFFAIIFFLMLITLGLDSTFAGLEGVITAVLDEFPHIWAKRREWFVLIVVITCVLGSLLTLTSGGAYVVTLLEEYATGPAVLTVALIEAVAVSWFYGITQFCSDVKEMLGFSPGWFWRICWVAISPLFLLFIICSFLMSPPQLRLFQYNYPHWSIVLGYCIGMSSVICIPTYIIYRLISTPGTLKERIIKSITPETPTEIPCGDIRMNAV
# Sodium-dependent noradrenaline transporter, sequence (P23975 whole entry): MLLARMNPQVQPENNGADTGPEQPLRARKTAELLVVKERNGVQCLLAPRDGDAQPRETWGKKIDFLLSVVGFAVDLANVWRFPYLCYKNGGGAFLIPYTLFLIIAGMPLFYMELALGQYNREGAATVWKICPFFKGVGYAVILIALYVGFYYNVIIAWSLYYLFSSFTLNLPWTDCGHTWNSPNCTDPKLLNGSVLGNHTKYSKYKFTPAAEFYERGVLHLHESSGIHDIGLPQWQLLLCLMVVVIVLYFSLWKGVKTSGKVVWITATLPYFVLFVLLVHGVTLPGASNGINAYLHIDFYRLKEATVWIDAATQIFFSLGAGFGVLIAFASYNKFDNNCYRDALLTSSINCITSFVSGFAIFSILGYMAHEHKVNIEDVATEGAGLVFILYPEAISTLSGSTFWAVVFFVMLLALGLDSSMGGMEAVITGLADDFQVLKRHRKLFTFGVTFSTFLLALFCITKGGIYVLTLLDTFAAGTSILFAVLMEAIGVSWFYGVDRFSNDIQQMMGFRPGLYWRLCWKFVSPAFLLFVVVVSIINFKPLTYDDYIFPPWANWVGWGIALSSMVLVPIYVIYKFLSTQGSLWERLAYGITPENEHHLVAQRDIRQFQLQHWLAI
# Sodium-dependent dopamine transporter, sequence (Q01959 whole entry): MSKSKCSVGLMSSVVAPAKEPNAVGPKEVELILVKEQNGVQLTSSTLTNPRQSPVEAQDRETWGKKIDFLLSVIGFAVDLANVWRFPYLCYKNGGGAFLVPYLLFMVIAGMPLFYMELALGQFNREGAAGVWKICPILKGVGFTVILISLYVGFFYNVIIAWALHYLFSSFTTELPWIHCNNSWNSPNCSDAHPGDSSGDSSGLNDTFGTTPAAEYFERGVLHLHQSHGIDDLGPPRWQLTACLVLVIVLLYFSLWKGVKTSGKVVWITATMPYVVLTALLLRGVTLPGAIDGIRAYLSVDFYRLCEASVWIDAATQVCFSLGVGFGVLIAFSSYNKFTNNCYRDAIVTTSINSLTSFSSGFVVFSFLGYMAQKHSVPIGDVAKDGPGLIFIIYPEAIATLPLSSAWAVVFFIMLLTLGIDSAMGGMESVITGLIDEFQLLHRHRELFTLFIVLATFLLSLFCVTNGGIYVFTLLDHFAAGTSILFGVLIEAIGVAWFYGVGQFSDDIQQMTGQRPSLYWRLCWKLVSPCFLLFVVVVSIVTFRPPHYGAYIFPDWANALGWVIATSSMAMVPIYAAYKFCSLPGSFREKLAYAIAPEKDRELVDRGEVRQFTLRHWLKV
Ki [2],Ki [4],Ki [5],SMILES,Ki [3],further results
–,325 nM,> 1000 nM,Cc1ccc(Sc2ccccc2CN(C)C)c(N)c1,–,logD [1]: 2.46
193 nM,–,–,CN(C)Cc1ccccc1Sc1ccc(I)cc1NC(=O)c1ccc(F)cc1,–,–
8 nM,–,–,CN(C)Cc1ccccc1Sc1ccc(Br)cc1NC(=O)c1ccc(F)cc1,–,–
–,> 5200 nM,> 1000 nM,Cc1ccc(Sc2ccccc2CN(C)C)c(NC(=O)c2ccc(F)cc2)c1,14.3 nM,chromatographic logD [6]: 2.99

# Continued, molecule first:
SMILES,Ki [2],Ki [4],Ki [5],Ki [3],further results
CN(C)Cc1ccccc1Sc1ccc(I)cc1N,–,–,–,–,logD [1]: 2.52
CN(C)Cc1ccccc1Sc1ccc(Cl)cc1NC(=O)c1ccc(F)cc1,0.9 nM,–,–,–,–
Cc1ccc(Sc2ccccc2CN(C)C)c(NC(=O)c2ccc([N+](=O)[O-])cc2)c1,–,> 1000 nM,> 1000 nM,> 100 nM,–
CNCc1ccccc1Sc1ccc(C)cc1NCc1ccc(F)cc1,–,> 1000 nM,> 2000 nM,> 100 nM,–
Cc1ccc(Sc2ccccc2CN(C)C)c(NCc2ccc(F)cc2)c1,–,> 1200 nM,> 1500 nM,10.1 nM,chromatographic logD [6]: 4.7
CN(C)Cc1ccccc1Sc1ccc(I)cc1CO,–,–,–,–,Ki [7]: 0.1 nM
CN(C)Cc1ccccc1Sc1ccccc1NC(=O)c1ccc(F)cc1,34 nM,–,–,–,–
Cc1ccc(Sc2ccccc2CN(C)C)c(NCc2ccc([N+](=O)[O-])cc2)c1,–,> 1900 nM,> 1000 nM,60 nM,–
CNCc1ccccc1Sc1ccc(C)cc1NC(=O)c1ccc(F)cc1,–,> 2500 nM,> 1000 nM,> 500 nM,–
